Assay [1] has as its system Gallus gallus. Put plainly: Compound tested in vivo for anti-coccidial activity which cleared number of chicks from parasite at 400 ppm in the diet. It is filed as functional. The essentials: (§1)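 Week-old chicks were given a simultaneous infection of Eimeria tenella (Weybridge strain) and E. acervulina (Ongar strain). Compound was mixed into the diet at the stated ppm level. Activity against E. acervulina was judged from oocyst production at day 5. Treated-group weight gain was compared with controls.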

Assay [2] is filed under the species Gallus gallus. Kind of assay: In vitro minimum inhibitory concentration for Eimeria tenella in embryonic chick liver cells; Slightly toxic. The assay is classed as functional. The essentials:
(§2)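 E. tenella (Weybridge strain) was grown in cultured embryonic chick liver cells. The minimum inhibitory concentration against parasite growth was determined, and toxicity to the host cells was recorded alongside it.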

Assay [3] has as its system Eimeria tenella. Put plainly: In vitro minimum inhibitory concentration for Eimeria tenella in embryonic chick liver cells. It is filed as functional. Summed up: as §2
Assay [4] relates to Eimeria tenella. Kind of assay: Anti-coccidial activity which cleared number of chicks from parasite. It is filed as functional. Summed up: as §1
The species entered for assay [5] is Gallus gallus. Put plainly: In vitro minimum inhibitory concentration for Eimeria tenella in embryonic chick liver cells; Toxic. The assay is classed as functional. Summed up: as §2
In assay [6] the test system is Detroit 98. Kind of assay: Concentration that inhibited the growth of cultured human detroit 98 cells. The assay is classed as functional. As to conditions: read-out: ED50 (the source's name). The essentials:
(§3)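 Cloned Detroit 98 cells (human sternal marrow, ATCC CCL 18.1 derivative) or cloned mouse L cells (C3H/AN connective tissue) were grown as monolayers in modified Eagle's medium at 36 °C in a humidified CO2 incubator. Cells were exposed for 70-76 h, and control cultures reached at least two doublings. Total counts were made by electronic counter on replicate cultures. ED50 is the molar concentration giving 50% of control growth, read from a plot.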

The test system of assay [7] is L cells. Put plainly: Concentration that inhibited the growth of Mouse L cells. As to conditions: L929, read-out: ED50 (the source's name). It is filed as functional. The essentials:
as §3

Assay [8] concerns Gallus gallus. Kind of assay: Compound tested in vivo for anti-coccidial activity which cleared number of chicks from parasite at 100 ppm in the diet; One chick out of five died and contained lesions due to parasite.
Assay [9] deals with Gallus gallus. Put plainly: Compound tested in vivo for anti-coccidial activity which cleared number of chicks from parasite at 400 ppm in the diet; Chicks showed decreased weight gain. It is filed as functional. The essentials: as §1
The subject of assay [10] is Gallus gallus. Kind of assay: Compound tested in vivo for anti-coccidial activity which cleared number of chicks from parasite at 400 ppm in the diet; One chick out of five died and contained lesions due to parasite. It is filed as functional.
Assay [11] deals with Gallus gallus. Put plainly: Compound tested in vivo for anti-coccidial activity which cleared number of chicks from parasite at 200 p.p.m. in the diet.
Assay [12] deals with Gallus gallus. Kind of assay: Compound tested in vivo for anti-coccidial activity which cleared number of chicks from parasite at 25 p.p.m. in the diet. It is filed as functional. Summed up:
as §1

In assay [13] the test system is Detroit 98. Kind of assay: Concentration that inhibited the growth of cultured human detroit 98 cells. The assay is classed as functional. As to conditions: read-out: ED50 (the source's name). Summed up:
as §3

Assay [14] concerns L cells. Put plainly: Concentration that inhibited the growth of Mouse L cells. It is filed as functional. To be noted: L929, read-out: ED50 (the source's name). The essentials:
as §3

pEC50: −log10 of the molar value. Converted amounts (≈) assume the structure as drawn.

In turn, `OC[C@H]1OC(n2ncc3c(N4CCOCC4)ncnc32)[C@H](O)[C@@H]1O` (stereo not given in full) showed a No. of chicks in the assay with Gallus gallus [1] of 0. The MIC (as a rule, the least concentration at which growth counts as inhibited) in the assay listed under Gallus gallus [2] was found to be 20 µg/mL (≈ 59.3 µM).
`O=c1[nH]cnc2c1cnn2[C@@H]1O[C@H](CO)[C@@H](O)[C@H]1O` displayed a No. of chicks with Gallus gallus [1] of 0. Moreover, the MIC with Eimeria tenella [3] stood at 20 µg/mL (≈ 74.6 µM).
As for `OC[C@H]1OC(n2ncc3c(NC4CCCC4)ncnc32)[C@H](O)[C@@H]1O` (stereo not given in full), the No. of chicks with Eimeria tenella [4] worked out at 5. The MIC in the assay on Eimeria tenella [3] worked out at 0.31 µg/mL (≈ 0.924 µM).
Regarding `CCCCCCNc1ncnc2c1cnn2C1O[C@H](CO)[C@@H](O)[C@H]1O` (stereo not given in full), the No. of chicks in the assay on Eimeria tenella [4] was found to be 0. In addition, the MIC against Eimeria tenella [3] worked out at 1.25 µg/mL (≈ 3.56 µM).
`Nc1ncnc2c1ncn2[C@@H]1O[C@H](CO)[C@@H](O)[C@H]1O` [ADENOSINE] registered a No. of chicks in the assay on Eimeria tenella [4] of 0. This compound also yielded an MIC in the assay listed under Gallus gallus [5] of 20 µg/mL (≈ 74.8 µM). The figures for the pEC50 in the assay on Detroit 98 [6] and in the assay with L cells [7] were 7.10 and 6.52, respectively.
`OC[C@H]1OC(n2ncc3c(NCc4ccccc4)ncnc32)[C@H](O)[C@@H]1O` (stereo not given in full) yielded a No. of chicks with Eimeria tenella [4] of 0. The compound also had an MIC against Eimeria tenella [3] of 0.31 µg/mL (≈ 0.867 µM).
In the assay with Eimeria tenella [4], `CCCCN(CC)c1ncnc2c1cnn2C1O[C@H](CO)[C@@H](O)[C@H]1O` (stereo not given in full) gave a No. of chicks of 0. Besides, the MIC against Eimeria tenella [3] was found to be 5 µg/mL (≈ 14.2 µM).
For the compound `CCNc1ncnc2c1cnn2C1O[C@H](CO)[C@@H](O)[C@H]1O` (stereo not given in full), the No. of chicks in the assay on Gallus gallus [1] is recorded as 1. In the assay with Eimeria tenella [3], this compound showed a minimum inhibitory concentration (MIC) of 5 µg/mL (≈ 16.9 µM).
Regarding `CCCCNc1ncnc2c1cnn2C1O[C@H](CO)[C@@H](O)[C@H]1O` (stereo not given in full), in the assay on Eimeria tenella [4], the No. of chicks is given as 0. In the assay with Eimeria tenella [3], it took 1.25 µg/mL (≈ 3.87 µM) to inhibit growth (MIC).
The compound `CCCCCCCCNc1ncnc2c1cnn2C1O[C@H](CO)[C@@H](O)[C@H]1O` (stereo not given in full) registered an MIC in the assay with Eimeria tenella [3] of 5 µg/mL (≈ 13.2 µM). Besides, the No. of chicks in the assay on Gallus gallus [8] is reported as 0.
In the assay on Gallus gallus [9], `CCN(CC)c1ncnc2c1cnn2C1O[C@H](CO)[C@@H](O)[C@H]1O` (stereo not given in full) showed a No. of chicks of 1. In the assay with Eimeria tenella [3], this compound displayed an MIC of 5 µg/mL (≈ 15.5 µM).
Regarding `CNc1ncnc2c1cnn2C1O[C@H](CO)[C@@H](O)[C@H]1O` (stereo not given in full), the No. of chicks in the assay with Eimeria tenella [4] turned out to be 0. The MIC against Eimeria tenella [3] is 0.31 µg/mL (≈ 1.1 µM).
Regarding `NNc1ncnc2c1cnn2C1O[C@H](CO)[C@@H](O)[C@H]1O` (stereo not given in full), the No. of chicks with Gallus gallus [10] was determined as 0. Moreover, in the assay with Eimeria tenella [3], the lowest concentration to inhibit growth (MIC) was 5 µg/mL (≈ 17.7 µM). The pEC50 is 4.70 with Detroit 98 [6] and 4.00 with L cells [7].
`CN(C)c1ncnc2c1cnn2C1O[C@H](CO)[C@@H](O)[C@H]1O` (stereo not given in full): in the assay on Eimeria tenella [3], the MIC was 5 µg/mL (≈ 16.9 µM). In addition, the No. of chicks in the assay with Gallus gallus [11] was found to be 2.
As for `OC[C@H]1OC(n2ncc3c(NCc4ccco4)ncnc32)[C@H](O)[C@@H]1O` (stereo not given in full), the MIC in the assay with Eimeria tenella [3] worked out at 0.31 µg/mL (≈ 0.893 µM). Further, the pEC50 was 6.52 with Detroit 98 [6] and 5.52 in the assay on L cells [7].
As to `CC(C)=CCNc1ncnc2c1cnn2C1O[C@H](CO)[C@@H](O)[C@H]1O` (stereo not given in full), the No. of chicks in the assay with Eimeria tenella [4] and with Gallus gallus [12] was 0 in each case. In the assay on Eimeria tenella [3], this compound yielded an MIC of 5 µg/mL (≈ 14.9 µM). For the same compound, the pEC50 with Detroit 98 [6] was 5.82; in the assay with L cells [7], below 4.00.
In the assay on Eimeria tenella [4], `CCCCCCN(CCCCCC)c1ncnc2c1cnn2C1O[C@H](CO)[C@@H](O)[C@H]1O` (stereo not given in full) displayed a No. of chicks of 1. Also, in the assay with Eimeria tenella [3], the MIC was above 20 µg/mL. In addition, the pEC50 in the assay with Detroit 98 [6] and in the assay on L cells [7] was 4.30 in each case.
Regarding `OC[C@H]1OC(n2ncc3c(NCCc4ccccc4)ncnc32)[C@H](O)[C@@H]1O` (stereo not given in full), the minimal inhibitory concentration (MIC) against Eimeria tenella [3] amounted to 5 µg/mL (≈ 13.5 µM). In addition, in the assay with Gallus gallus [8], the No. of chicks stood at 0.
`O=C(Nc1ncnc2c1cnn2C1O[C@H](CO)[C@@H](O)[C@H]1O)c1ccccc1` (stereo not given in full) yielded a No. of chicks with Eimeria tenella [4] of 0. The MIC in the assay filed under Gallus gallus [5] came out at 5 µg/mL (≈ 13.5 µM). Besides, the pEC50 in the assay on Detroit 98 [13] and in the assay with L cells [14] was below 4.00 throughout.
